Peptide text beside a SMILES is read from it.
Tests used:
[1] = target: Trypsin (Sus scrofa, UniProt P00761); test: Stability of the compound assessed as porcine pancreatic trypsin-mediated compound degradation at 0.1 mM after 10 secs by reverse-phase HPLC/MS analysis; assay type: ADME; conditions: pig, isolated protein, 10 s, 100 µM
Method in brief: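 Peptide (0.1 mM) incubated at 37 °C with 100 nM purified porcine pancreatic trypsin in 50 mM Tris-HCl, 20 mM CaCl₂, pH 8.0. Timed samples were acid-quenched with 10% (v/v) 0.1 M HCl, then analysed by reverse-phase HPLC-MS. Mean ± range of two independent experiments.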

[2] = target: Dipeptidyl peptidase 4 (Sus scrofa, UniProt P22411); test: Stability of the compound assessed as porcine DPP4-mediated compound degradation at 0.1 mM measured over 30 mins by reverse-phase HPLC/MS analysis; assay type: ADME; conditions: pig, 0.5 h, 100 µM
Chain of Dipeptidyl peptidase 4 (Sus scrofa, UniProt P22411) (P22411 whole entry): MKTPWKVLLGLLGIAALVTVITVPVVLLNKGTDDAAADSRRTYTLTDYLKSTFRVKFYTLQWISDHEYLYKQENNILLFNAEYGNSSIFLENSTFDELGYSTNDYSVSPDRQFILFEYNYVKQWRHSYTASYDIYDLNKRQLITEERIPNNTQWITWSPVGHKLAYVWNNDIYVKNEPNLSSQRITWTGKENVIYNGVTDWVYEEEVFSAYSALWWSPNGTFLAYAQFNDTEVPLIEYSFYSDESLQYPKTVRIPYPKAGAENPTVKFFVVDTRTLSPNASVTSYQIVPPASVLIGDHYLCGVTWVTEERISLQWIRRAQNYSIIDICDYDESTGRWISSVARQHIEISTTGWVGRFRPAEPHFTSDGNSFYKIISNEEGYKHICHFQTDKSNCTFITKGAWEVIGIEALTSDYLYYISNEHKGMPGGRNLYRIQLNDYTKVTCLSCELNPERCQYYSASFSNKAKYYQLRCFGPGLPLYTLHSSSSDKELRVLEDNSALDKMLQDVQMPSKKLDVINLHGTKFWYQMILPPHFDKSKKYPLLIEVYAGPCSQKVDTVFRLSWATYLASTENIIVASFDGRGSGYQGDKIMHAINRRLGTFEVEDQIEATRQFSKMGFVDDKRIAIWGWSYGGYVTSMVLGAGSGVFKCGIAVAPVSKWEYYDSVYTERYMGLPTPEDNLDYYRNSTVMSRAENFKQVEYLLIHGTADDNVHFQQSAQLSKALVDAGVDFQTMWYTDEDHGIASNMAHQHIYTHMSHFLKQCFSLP
Method in brief: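 Peptide (0.1 mM) incubated at 37 °C with DPP IV purified from porcine kidney (10 mU/mL) in 50 mM HEPES, 0.14 M NaCl, pH 8.0. Samples taken at set times and quenched with 10% (v/v) 0.1 M HCl. Intact peptide quantified by reverse-phase HPLC-MS and expressed as percent of the time-0 amount.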

[3] = target: Chymotrypsinogen A (Bos taurus) (UniProt P00766); test: Stability of the compound assessed as bovine pancreatic chymotrypsin-mediated compound degradation at 0.1 mM after 10 secs by reverse-phase HPLC/MS analysis; conditions: cow, isolated protein, 10 s, 100 µM
[4] = target: DPP4 (dipeptidyl peptidase 4) (Rattus norvegicus, UniProt P14740); test: Metabolic stability in rat serum assessed as half life of DPP4-mediated compound degradation; assay type: ADME, cell-free
Chain of DPP4 (dipeptidyl peptidase 4) (Rattus norvegicus, UniProt P14740) (P14740 whole entry): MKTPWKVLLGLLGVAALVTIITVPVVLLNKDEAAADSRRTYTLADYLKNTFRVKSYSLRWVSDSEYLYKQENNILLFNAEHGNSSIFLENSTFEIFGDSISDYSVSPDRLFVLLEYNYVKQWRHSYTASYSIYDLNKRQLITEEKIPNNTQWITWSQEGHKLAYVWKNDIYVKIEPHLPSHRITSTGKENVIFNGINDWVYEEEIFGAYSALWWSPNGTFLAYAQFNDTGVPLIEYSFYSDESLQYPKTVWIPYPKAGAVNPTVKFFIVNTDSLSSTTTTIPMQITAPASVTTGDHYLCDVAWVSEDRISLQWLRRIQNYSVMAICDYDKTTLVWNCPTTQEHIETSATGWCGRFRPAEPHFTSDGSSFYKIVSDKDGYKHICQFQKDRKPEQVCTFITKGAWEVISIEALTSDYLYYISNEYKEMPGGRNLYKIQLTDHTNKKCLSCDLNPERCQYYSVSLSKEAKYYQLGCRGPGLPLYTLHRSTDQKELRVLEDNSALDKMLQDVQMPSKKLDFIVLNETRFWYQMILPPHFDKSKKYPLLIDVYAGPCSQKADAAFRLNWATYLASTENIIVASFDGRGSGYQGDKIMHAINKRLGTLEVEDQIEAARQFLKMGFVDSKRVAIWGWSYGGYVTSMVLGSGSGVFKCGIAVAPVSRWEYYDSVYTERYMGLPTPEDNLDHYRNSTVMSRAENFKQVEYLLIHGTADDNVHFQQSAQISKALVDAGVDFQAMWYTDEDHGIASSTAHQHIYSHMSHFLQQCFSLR

[5] = target: Dipeptidyl peptidase 4 (Homo sapiens, UniProt P27487); test: Competitive inhibition of human recombinant DPP4 using AP-pNA as substrate preincubated for 30 mins followed by substrate addition measured after 30 mins by spectrophotometric analysis
Chain of Dipeptidyl peptidase 4 (Homo sapiens, UniProt P27487) (P27487 whole entry): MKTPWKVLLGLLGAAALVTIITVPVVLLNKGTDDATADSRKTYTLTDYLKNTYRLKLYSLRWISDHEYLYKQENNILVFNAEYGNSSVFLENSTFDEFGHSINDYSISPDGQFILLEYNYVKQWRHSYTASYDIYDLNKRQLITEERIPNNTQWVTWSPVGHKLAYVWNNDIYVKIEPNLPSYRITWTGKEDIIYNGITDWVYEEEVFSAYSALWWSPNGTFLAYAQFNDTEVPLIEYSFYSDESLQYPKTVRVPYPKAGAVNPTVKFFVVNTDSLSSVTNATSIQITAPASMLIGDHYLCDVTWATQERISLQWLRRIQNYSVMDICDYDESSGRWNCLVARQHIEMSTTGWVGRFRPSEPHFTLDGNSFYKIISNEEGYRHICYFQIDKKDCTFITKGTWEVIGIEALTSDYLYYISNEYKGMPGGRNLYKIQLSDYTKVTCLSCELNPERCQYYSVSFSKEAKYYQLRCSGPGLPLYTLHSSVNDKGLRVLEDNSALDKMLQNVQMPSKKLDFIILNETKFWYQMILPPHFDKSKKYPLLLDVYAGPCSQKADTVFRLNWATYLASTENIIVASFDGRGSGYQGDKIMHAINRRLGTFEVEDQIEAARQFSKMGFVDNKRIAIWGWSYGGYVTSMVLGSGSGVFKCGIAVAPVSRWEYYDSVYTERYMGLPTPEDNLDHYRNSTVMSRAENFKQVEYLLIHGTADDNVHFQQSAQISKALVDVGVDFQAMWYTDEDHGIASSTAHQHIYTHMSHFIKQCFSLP

[6] = target: DPP4 (dipeptidyl peptidase 4) (Homo sapiens, UniProt P27487); test: Metabolic stability in human plasma assessed as half life of DPP4-mediated compound degradation; assay type: ADME
Chain of DPP4 (dipeptidyl peptidase 4) (Homo sapiens, UniProt P27487) (P27487 whole entry): as above

Chain of Trypsin (P00761 whole entry): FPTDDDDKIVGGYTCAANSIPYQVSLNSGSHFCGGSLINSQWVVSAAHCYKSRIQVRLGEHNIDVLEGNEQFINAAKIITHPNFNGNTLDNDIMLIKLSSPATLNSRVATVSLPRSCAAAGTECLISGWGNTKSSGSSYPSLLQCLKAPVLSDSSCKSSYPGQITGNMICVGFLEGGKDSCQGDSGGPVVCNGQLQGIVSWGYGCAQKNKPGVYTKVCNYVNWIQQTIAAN

CC[C@H](C)[C@H](NC(=O)[C@H](Cc1ccccc1)NC(=O)[C@H](CCC(=O)O)NC(=O)[C@H](CCCCN)NC(=O)[C@H](C)NC(=O)[C@H](C)NC(=O)[C@H](CCC(N)=O)NC(=O)CNC(=O)[C@H](CCC(=O)O)NC(=O)[C@H](CC(C)C)NC(=O)[C@H](Cc1ccc(O)cc1)NC(=O)[C@H](CO)NC(=O)[C@H](CO)NC(=O)[C@@H](NC(=O)[C@H](CC(=O)O)NC(=O)[C@H](CO)NC(=O)[C@@H](NC(=O)[C@H](Cc1ccccc1)NC(=O)[C@@H](NC(=O)CNC(=O)[C@H](CCC(=O)O)NC(=O)[C@H](C)NC(=O)[C@@H](N)Cc1c[nH]cn1)[C@@H](C)O)[C@@H](C)O)C(C)C)C(=O)N[C@@H](C)C(=O)N[C@@H](Cc1c[nH]c2ccccc12)C(=O)N[C@@H](CC(C)C)C(=O)N[C@H](C(=O)N[C@@H](CCCCN)C(=O)NCC(=O)N[C@@H](CCCNC(=N)N)C(N)=O)C(C)C
Stability [1]: Unstable
Stability [2]: Stable
Stability [3]: Unstable

CC(C)[C@H](N)C(=O)N1CCC[C@H]1C(=O)N[C@@H](CC(=O)O)C(=O)N1CCC[C@H]1C(=O)N[C@@H](CCCNC(=N)N)C(N)=O (H-VPDPR-NH2)
half-life [4]: 5 min
Ki [5]: 142 µM

CC[C@H](C)[C@H](NC(=O)[C@H](CCCNC(=N)N)NC(=O)[C@H](CC(=O)O)NC(=O)[C@H](CCSC)NC(=O)[C@H](CCCCN)NC(=O)[C@H](CCCNC(=N)N)NC(=O)CNC(=O)[C@H](Cc1ccccc1)NC(=O)[C@H](CS)NC(=O)CNC(=O)[C@H](CO)NC(=O)CNC(=O)[C@H](CCC(N)=O)NC(=O)[C@@H](NC(=O)[C@H](CCSC)NC(=O)[C@H](CCCCN)NC(=O)[C@@H]1CCCN1C(=O)[C@@H](N)CO)C(C)C)C(=O)N[C@@H](CO)C(=O)N[C@@H](CO)C(=O)N[C@@H](CO)C(=O)N[C@@H](CO)C(=O)NCC(=O)N[C@@H](CC(C)C)C(=O)NCC(=O)N[C@@H](CS)C(=O)N[C@@H](CCCCN)C(=O)N[C@H](C(=O)N[C@@H](CC(C)C)C(=O)N[C@@H](CCCNC(=N)N)C(=O)N[C@@H](CCCNC(=N)N)C(=O)N[C@@H](Cc1cnc[nH]1)C(N)=O)C(C)C
half-life [6]: 15 min
